The source of these data is ChEMBL document CHEMBL1129929, “Analogues of methotrexate in rheumatoid arthritis. 1. Effects of 10-deazaaminopterin analogues on type II collagen-induced arthritis in mice” (J Med Chem, 1997).

For assay [1], the system named is Mus musculus. The assay can be described thus: Tested for antiinflammatory activity on mouse type II collagen arthritis as Paw swelling* of all animals in each group on day 44 at intraperitoneal dose of 12 mg/kg. It counts as functional. The procedure, abridged:
(§1)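 DBA/1 mice immunized with bovine type II collagen (Courtenay method, modified), antigen booster at day 21. Compounds given ip from 2 days before the first collagen challenge, then every 2 days. Hind paw dimensions (mm) measured for both limbs of all animals, expressed as mean ± SD. Eight mice per dose; untreated controls pooled from four experiments (48 animals).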

The test system of assay [2] is Mus musculus. The assay can be described thus: Tested for antiinflammatory activity on mouse type II collagen arthritis as Paw swelling* of all animals in each group on day 23 at intraperitoneal dose of 12 mg/kg. It counts as functional. The procedure, abridged:
as §1

Assay [3] deals with Mus musculus. The assay can be described thus: Tested for antiinflammatory activity on mouse type II collagen arthritis as Paw swelling* of all animals in each group on day 44 at intraperitoneal dose of 18 mg/kg. It counts as functional. The procedure, abridged: as §1
Assay [4] deals with Mus musculus. The assay can be described thus: Incidence of disease(mouse type II collagen arthritis) was scored as the percentage of animals within each experimental group that exhibited joint or limb inflammation on day 44 at intraperitoneal of dose 12 mg/kg. It counts as functional. The method, boiled down: (§2)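 DBA/1 mice were immunized with bovine type II collagen (modified Courtenay method), with a collagen booster on day 21. Compounds were given ip starting 2 days before the first collagen challenge and every 2 days thereafter. Incidence was the percentage of animals per group with joint or limb inflammation, scored on days 23, 30, 37 and 44.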

The subject of assay [5] is Mus musculus. The assay can be described thus: Incidence of disease(mouse type II collagen arthritis) was scored as the percentage of animals within each experimental group that exhibited joint or limb inflammation on day 30 at intraperitoneal of dose 18 mg/kg. The format is functional. The method, boiled down: as §2
Assay [6] concerns Mus musculus. The assay can be described thus: Tested for antiinflammatory activity on mouse type II collagen arthritis as Paw swelling* of all animals in each group on day 23 at intraperitoneal dose of 18 mg/kg. It counts as functional. The method, boiled down:
as §1

For assay [7], the system named is Mus musculus. The assay can be described thus: Tested for antiinflammatory activity on mouse type II collagen arthritis as Paw swelling* of all animals in each group on day 30 at intraperitoneal dose of 12 mg/kg. The format is functional. The method, boiled down: as §1
Assay [8] relates to Mus musculus. The assay can be described thus: Incidence of disease(mouse type II collagen arthritis) was scored as the percentage of animals within each experimental group that exhibited joint or limb inflammation on day 37 at intraperitoneal of dose 18 mg/kg. It counts as functional. The method, boiled down: as §2
Assay [9] deals with Mus musculus. The assay can be described thus: Incidence of disease(mouse type II collagen arthritis) was scored as the percentage of animals within each experimental group that exhibited joint or limb inflammation on day 44 at intraperitoneal of dose 18 mg/kg. It counts as functional. The method, boiled down: as §2
Assay [10] deals with Mus musculus. The assay can be described thus: Tested for antiinflammatory activity on mouse type II collagen arthritis as Paw swelling* of all animals in each group on 30 at intraperitoneal dose of 18 mg/kg. The format is functional. The procedure, abridged: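 DBA/1 mice were challenged with bovine type II collagen and boosted on day 21. Dosing was ip from 2 days before the initial challenge, then every 2 days, with eight animals per dose. Hind paw dimensions (mm) were measured for both limbs of all animals and given as mean ± SD. Untreated controls were pooled from four experiments (48 animals).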

Assay [11] deals with Mus musculus. The assay can be described thus: Incidence of disease(mouse type II collagen arthritis) was scored as the percentage of animals within each experimental group that exhibited joint or limb inflammation on day 30 at intraperitoneal of dose 12 mg/kg. It counts as functional. The procedure, abridged:
as §2

For assay [12], the system named is Mus musculus. The assay can be described thus: Incidence of disease(mouse type II collagen arthritis) was scored as the percentage of animals within each experimental group that exhibited joint or limb inflammation on day 23 at intraperitoneal dose of 12 mg/kg. It counts as functional. The procedure, abridged: as §2
For assay [13], the system named is Mus musculus. The assay can be described thus: Tested for antiinflammatory activity on mouse type II collagen arthritis as Paw swelling* of all animals in each group on day 37 at intraperitoneal dose of 18 mg/kg. It counts as functional. The procedure, abridged:
as §1

Assay [14] has as its system Mus musculus. The assay can be described thus: Incidence of disease(mouse type II collagen arthritis) was scored as the percentage of animals within each experimental group that exhibited joint or limb inflammation on day 23 at intraperitoneal dose of 18 mg/kg. The format is functional. The procedure, abridged: as §2
Assay [15] deals with Mus musculus. The assay can be described thus: Incidence of disease(mouse type II collagen arthritis) was scored as the percentage of animals within each experimental group that exhibited joint or limb inflammation on day 37 at intraperitoneal of dose 12 mg/kg. It counts as functional. The procedure, abridged:
as §2

In assay [16] the test system is Mus musculus. The assay can be described thus: Tested for antiinflammatory activity on mouse type II collagen arthritis as Paw swelling* of all animals in each group on day 37 at intraperitoneal dose of 12 mg/kg. It counts as functional. The method, boiled down: as §1
For assay [17], the system named is Mus musculus. The assay can be described thus: Incidence of disease(mouse type II collagen arthritis) was scored as the percentage of animals within each experimental group that exhibited joint or limb inflammation on day 37 at intraperitoneal of dose 15 mg/kg. The format is functional. The procedure, abridged: as §2
Assay [18] has as its system Mus musculus. The assay can be described thus: Incidence of disease(mouse type II collagen arthritis) was scored as the percentage of animals within each experimental group that exhibited joint or limb inflammation on day 23 at intraperitoneal dose of 15 mg/kg. It counts as functional. The procedure, abridged:
as §2

For assay [19], the system named is Mus musculus. The assay can be described thus: Incidence of disease(mouse type II collagen arthritis) was scored as the percentage of animals within each experimental group that exhibited joint or limb inflammation on day 30 at intraperitoneal of dose 15 mg/kg. The format is functional. The method, boiled down: as §2
Assay [20] is described as follows: Concentration required to inhibit the growth of chang liver cells. It counts as functional. The conditions noted are these: Homo sapiens.
For assay [21], the system named is Mus musculus. The assay can be described thus: Incidence of disease(mouse type II collagen arthritis) was scored as the percentage of animals within each experimental group that exhibited joint or limb inflammation on day 44 at intraperitoneal of dose 9 mg/kg. It counts as functional. The method, boiled down: as §2
In assay [22] the test system is Mus musculus. The assay can be described thus: Incidence of disease(mouse type II collagen arthritis) was scored as the percentage of animals within each experimental group that exhibited joint or limb inflammation on day 37 at intraperitoneal of dose 9 mg/kg. It counts as functional. The method, boiled down: as §2
The test system of assay [23] is Mus musculus. The assay can be described thus: Tested for antiinflammatory activity on mouse type II collagen arthritis as Paw swelling* of all animals in each group on day 37 at intraperitoneal dose of 15 mg/kg. The format is functional. The procedure, abridged: as §1
For assay [24], the system named is Mus musculus. The assay can be described thus: Tested for antiinflammatory activity on mouse type II collagen arthritis as Paw swelling* of all animals in each group on day 30 at intraperitoneal dose of 9 mg/kg. It counts as functional. The procedure, abridged: as §1
Assay [25] relates to Mus musculus. The assay can be described thus: Incidence of disease(mouse type II collagen arthritis) was scored as the percentage of animals within each experimental group that exhibited joint or limb inflammation on day 23 at intraperitoneal dose of 9 mg/kg. It counts as functional. The procedure, abridged:
as §2

Assay [26] concerns Mus musculus. The assay can be described thus: Tested for antiinflammatory activity on mouse type II collagen arthritis as Paw swelling* of all animals in each group on day 37 at intraperitoneal dose of 9 mg/kg. The format is functional. The method, boiled down:
as §1

The test system of assay [27] is Mus musculus. The assay can be described thus: Tested for antiinflammatory activity on mouse type II collagen arthritis as Paw swelling* of all animals in each group on day 44 at intraperitoneal dose of 15 mg/kg. It counts as functional. The procedure, abridged:
as §1

A further assay relates to L1210. The assay can be described thus: Concentration required to inhibit the growth of L1210 cells. The format is functional, cell-based. Conditions: Mus musculus.
The test system of assay [28] is Mus musculus. The assay can be described thus: Incidence of disease(mouse type II collagen arthritis) was scored as the percentage of animals within each experimental group that exhibited joint or limb inflammation on day 44 at intraperitoneal of dose 15 mg/kg. It counts as functional. The method, boiled down:
as §2

Assay [29] deals with Mus musculus. The assay can be described thus: Tested for antiinflammatory activity on mouse type II collagen arthritis as Paw swelling* of all animals in each group on day 23 at intraperitoneal dose of 15 mg/kg. It counts as functional. The method, boiled down: as §1
Assay [30] has as its system Mus musculus. The assay can be described thus: Incidence of disease(mouse type II collagen arthritis) was scored as the percentage of animals within each experimental group that exhibited joint or limb inflammation on day 30 at intraperitoneal of dose 9 mg/kg. The format is functional. The method, boiled down:
as §2

The test system of assay [31] is Mus musculus. The assay can be described thus: Tested for antiinflammatory activity on mouse type II collagen arthritis as Paw swelling* of all animals in each group on day 23 at intraperitoneal dose of 9 mg/kg. It counts as functional. The method, boiled down:
as §1

For assay [32], the system named is Mus musculus. The assay can be described thus: Tested for antiinflammatory activity on mouse type II collagen arthritis as Paw swelling* of all animals in each group on day 30 at intraperitoneal dose of 15 mg/kg. The format is functional. The method, boiled down: as §1
The subject of assay [33] is Mus musculus. The assay can be described thus: Tested for antiinflammatory activity on mouse type II collagen arthritis as Paw swelling* of all animals in each group on day 44 at intraperitoneal dose of 9 mg/kg. It counts as functional. The procedure, abridged:
as §1

With `CCC(Cc1cnc2nc(N)nc(N)c2n1)c1ccc(C(=O)N[C@@H](CCC(=O)O)C(=O)O)cc1` (some centres not stated) [EDATREXATE], the Paw swelling in the assay with Mus musculus [1] is 2.32 mm; in the assay with Mus musculus [2], 2.26 mm; in the assay with Mus musculus [3], 2.18 mm; in the assay on Mus musculus [6], 2.18 mm; in the assay with Mus musculus [7] it was 2.28 mm; in the assay on Mus musculus [10] it was 2.24 mm. Besides, the Paw swelling was 2.19 mm in the assay with Mus musculus [13] and 2.34 mm with Mus musculus [16]. The Animals in the assay on Mus musculus [4] amounted to 50%; with Mus musculus [5], 0%; in the assay with Mus musculus [8], 12%; in the assay on Mus musculus [9], 12%; in the assay with Mus musculus [11], 25%; in the assay on Mus musculus [12], 25%. Moreover, the Animals with Mus musculus [14] is 12%; in the assay on Mus musculus [15], 38%.
Consider `Nc1nc(N)c2nc(CCc3ccc(C(=O)N[C@@H](CCC(=O)O)C(=O)O)cc3)cnc2n1`, for which the Paw swelling in the assay on Mus musculus [1] came out at 2.33 mm; in the assay on Mus musculus [2], 2.21 mm; in the assay on Mus musculus [23], 2.29 mm; in the assay on Mus musculus [24] it was 2.32 mm; in the assay on Mus musculus [7], 2.36 mm; in the assay with Mus musculus [26] it was 2.28 mm. Further, the Paw swelling in the assay with Mus musculus [27] came out at 2.3 mm; in the assay with Mus musculus [29], 2.2 mm; in the assay with Mus musculus [31], 2.19 mm; with Mus musculus [32], 2.31 mm; in the assay on Mus musculus [33], 2.32 mm; in the assay with Mus musculus [16], 2.31 mm. Moreover, the Animals in the assay on Mus musculus [17] worked out at 50%; with Mus musculus [18], 0%; with Mus musculus [19], 38%; in the assay with Mus musculus [21], 50%; in the assay on Mus musculus [22], 38%; with Mus musculus [4], 62%. In addition, the Animals in the assay on Mus musculus [25] was determined as 25%; in the assay on Mus musculus [28], 38%; in the assay with Mus musculus [11], 50%; with Mus musculus [12], 12%; in the assay with Mus musculus [30] it was 38%; with Mus musculus [15] it was 50%. Moreover, the figures for the IC50 (in assay [20]; with L1210) were 98 nM and 3.7 nM, respectively.
